Data as given in ChEMBL document CHEMBL1158454, “Discovery of a potent and orally active hedgehog pathway antagonist (IPI-926)” (J Med Chem, 2009).
Activity calls are given as the source filed them.

What was measured:
[1] = Inhibition of HedgeHog pathway in mouse C3H10T1/2 cells assessed as inhibition of 20-(S)-hydroxysterol/22-(S)-hydroxysterol-induced osteoblastic differentiation after 72 hrs by alkaline phosphatase assay; conditions: C3H 10T1/2, 72 h
in vitro = conditions: human
[2] = Oral bioavailability in CD1 mouse at 5 mg/kg; assay type: ADME, organism-based; conditions: in vivo
[3] = Toxicity in po dosed Ptc+/- Hic+/- mouse B837Tx cells allografted NOD/SCID mouse assessed as maximum tolerated dose after 5 days; assay type: organism-based; conditions: in vivo
Outline: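 Tumor-bearing immunocompromised mice received repeat oral dosing for 5 days. MTD was defined as the dose tolerated by all animals (N = 3).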

[4] = Volume of distribution in Beagle dog at 1 mg/kg, iv; assay type: ADME, organism-based, Canis lupus familiaris; design: dose 1 mg/kg, route intravenous; conditions: in vivo
Outline: (§1)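 Plasma sampled at 0.083-24 h (T_last 24 h), protein-precipitated with acetonitrile containing jervine internal standard, and quantified by LC/MS/MS. Parameters taken from the concentration-time profile.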

[5] = Elimination half life in cynomolgus monkey at 1 mg/kg, iv; assay type: ADME, organism-based, Macaca fascicularis; design: dose 1 mg/kg, route intravenous; conditions: in vivo, read-out: beta t1/2 (converted)
Outline: as §1

[6] = Oral bioavailability in Beagle dog at 4 mg/kg; assay type: ADME, organism-based, Canis lupus familiaris; conditions: in vivo
Mus musculus [7] = assay: Antitumor activity against Ptc+/- Hic+/- mouse B837Tx cells allografted in NOD/SCID mouse assessed as median time to unmeasurable tumor volume at 25 mg/kg, po administered daily for 21 days; assay type: functional, organism-based; design: dose 25 mg/kg
[8] = Volume of distribution in cynomolgus monkey at 1 mg/kg, iv; assay type: ADME, organism-based, Macaca fascicularis; design: dose 1 mg/kg, route intravenous; conditions: in vivo
Outline: as §1

[9] = Elimination half life in Sprague-Dawley rat at 1 mg/kg, iv; assay type: ADME, organism-based; design: dose 1 mg/kg, route intravenous; conditions: in vivo, read-out: beta t1/2 (converted)
Outline: as §1

[10] = Plasma clearance in CD1 mouse at 1 mg/kg, iv; assay type: ADME, organism-based; design: dose 1 mg/kg, route intravenous
Outline: as §1

Mus musculus [11] = assay: Antitumor activity against Ptc+/- Hic+/- mouse B837Tx cells allografted in NOD/SCID mouse assessed as effect on recurrence rate on post treatment at 25 mg/kg, po administered daily for 21 days; assay type: functional, organism-based; design: dose 25 mg/kg
[12] = Oral bioavailability in Sprague-Dawley rat at 5 mg/kg; assay type: ADME, organism-based; conditions: in vivo
[13] = Plasma clearance in cynomolgus monkey at 1 mg/kg, iv; assay type: ADME, organism-based, Macaca fascicularis; design: dose 1 mg/kg, route intravenous
Outline: as §1

[14] = Volume of distribution in Sprague-Dawley rat at 1 mg/kg, iv; assay type: ADME, organism-based; design: dose 1 mg/kg, route intravenous; conditions: in vivo
Outline: as §1

[15] = Elimination half life in CD1 mouse at 1 mg/kg, iv; assay type: ADME, organism-based; design: dose 1 mg/kg, route intravenous; conditions: in vivo, read-out: beta t1/2 (converted)
Outline: as §1

[16] = Elimination half life in Beagle dog at 1 mg/kg, iv; assay type: ADME, organism-based, Canis lupus familiaris; design: dose 1 mg/kg, route intravenous; conditions: in vivo, read-out: beta t1/2 (converted)
Outline: as §1

[17] = Volume of distribution in CD1 mouse at 1 mg/kg, iv; assay type: ADME, organism-based; design: dose 1 mg/kg, route intravenous; conditions: in vivo
Outline: as §1

[18] = Plasma clearance in Beagle dog at 1 mg/kg, iv; assay type: ADME, organism-based, Canis lupus familiaris; design: dose 1 mg/kg, route intravenous
Outline: as §1

Mus musculus [19] = assay: Antitumor activity against Ptc+/- Hic+/- mouse B837Tx cells allografted in NOD/SCID mouse assessed as tumor-free interval on 21 days post treatment at 25 mg/kg, po administered daily for 21 days; assay type: functional, organism-based; design: dose 25 mg/kg
[20] = Plasma clearance in Sprague-Dawley rat at 1 mg/kg, iv; assay type: ADME, organism-based; design: dose 1 mg/kg, route intravenous
Outline: as §1

[21] = Oral bioavailability in cynomolgus monkey at 4 mg/kg; assay type: ADME, organism-based, Macaca fascicularis; conditions: in vivo
Mus musculus [22] = assay: Antitumor activity against Ptc+/- Hic+/- mouse B837Tx cells allografted in NOD/SCID mouse assessed as tumor-free interval on 21 days post treatment at 40 mg/kg, po administered daily for 21 days; assay type: functional
Outline: (§2)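 NOD/SCID mice given 1 × 10^6 B837Tx cells in the right hind flank. Once tumors reached about 100-200 mm³, N=10/group were gavaged daily for 21 days. Vehicle: 30% (w/w) HPBCD in 0.1 M citrate phosphate buffer, pH 3, dosing solutions 5-10 mg/mL. Tumors measured in two perpendicular dimensions by caliper 3 times weekly. Regrowth monitored over a 21-day post-treatment phase.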

Mus musculus [23] = assay: Antitumor activity against Ptc+/- Hic+/- mouse B837Tx cells allografted in NOD/SCID mouse assessed as effect on recurrence rate on post treatment at 40 mg/kg, po administered daily for 21 days; assay type: functional, organism-based; design: dose 40 mg/kg
Outline: as §2

Mus musculus [24] = assay: Antitumor activity against Ptc+/- Hic+/- mouse B837Tx cells allografted in NOD/SCID mouse assessed as median time to unmeasurable tumor volume at 40 mg/kg, po administered daily for 21 days; assay type: functional
Outline: as §2

Row | SMILES | EC50 [1] | half-life at 0.5 µM (in vitro; microsomes) | half-life at 0.5 µM (in vitro; liver microsomes) | also measured
1 | CC1=C2C[C@H]3[C@@H](CC[C@@H]4C[C@@H](N)CC[C@@]43C)[C@@H]2CC[C@@]2(C1)O[C@@H]1C[C@H](C)CN[C@H]1[C@H]2C | > 1000 nM | – | – | –
2 | CC1=C2C[C@H]3[C@@H](CC[C@@H]4Cc5nocc5C[C@@]43C)[C@@H]2CC[C@@]2(C1)O[C@@H]1C[C@H](C)CN[C@H]1[C@H]2C | 62 nM | 0.133 h | – | –
3 | CC1=C2C[C@H]3[C@@H](CCC4=CC(=O)CC[C@@]43C)[C@@H]2CC[C@@]2(C1)O[C@@H]1C[C@H](C)CN[C@H]1[C@H]2C | 300 nM | 1.25 h | – | bioavailability [2]: 79%; MTD at 120 h [3]: 25 mg/kg; Vd [4]: 13.9 L/kg; half-life [5]: 2.4 h; bioavailability [6]: 7%; Activity (Mus musculus [7]): inactive; Vd [8]: 21.3 L/kg; half-life [9]: 1.7 h; clearance [10]: 60 mL/min/kg; Activity (Mus musculus [11]): inactive; bioavailability [12]: 13%; clearance [13]: 103 mL/min/kg; Vd [14]: 28 L/kg; half-life [15]: 3.5 h; half-life [16]: 2.2 h; Vd [17]: 18 L/kg; clearance [18]: 78.3 mL/min/kg; Activity (Mus musculus [19]): inactive; clearance [20]: 207 mL/min/kg; bioavailability [21]: 69%
4 | CO[C@H]1CC[C@@]2(C)[C@H](CC[C@H]3[C@@H]4CC[C@@]5(CC(C)=C4C[C@@H]32)O[C@@H]2C[C@H](C)CN[C@H]2[C@H]5C)C1 | 490 nM | > 3.33 h | – | –
5 | CC1=C2C[C@H]3[C@@H](CC[C@@H]4C[C@H](n5ccnn5)CC[C@@]43C)[C@@H]2CC[C@@]2(C1)O[C@@H]1C[C@H](C)CN[C@H]1[C@H]2C | 24 nM | – | 0.667 h | –
6 | CC1=C2C[C@H]3[C@@H](CC[C@@H]4C[C@H](N)CC[C@@]43C)[C@@H]2CC[C@@]2(C1)O[C@@H]1C[C@H](C)CN[C@H]1[C@H]2C | > 1000 nM | – | – | –
7 | CC1=C2C[C@H]3[C@@H](CC[C@@H]4C[C@@H](O)CC[C@@]43C)[C@@H]2CC[C@@]2(C1)O[C@@H]1C[C@H](C)CN[C@H]1[C@H]2C | 23 nM | – | 0.333 h | –
8 | CC1=C2C[C@H]3[C@@H](CC[C@@H]4Cc5nn(C)cc5C[C@@]43C)[C@@H]2CC[C@@]2(C1)O[C@@H]1C[C@H](C)CN[C@H]1[C@H]2C | 54 nM | – | 0.583 h | –
9 | CC1=C2C[C@H]3[C@@H](CC[C@@H]4Cc5n[nH]c(C(F)(F)F)c5C[C@@]43C)[C@@H]2CC[C@@]2(C1)O[C@@H]1C[C@H](C)CN[C@H]1[C@H]2C | 170 nM | – | 3.33 h | –
10 | CC1=C2C[C@H]3[C@@H](CC[C@@H]4C/C(=N/O)CC[C@@]43C)[C@@H]2CC[C@@]2(C1)O[C@@H]1C[C@H](C)CN[C@H]1[C@H]2C | 15 nM | 0.75 h | – | –
11 | CC1=C2C[C@H]3[C@@H](CC[C@@H]4C[C@H](O)CC[C@@]43C)[C@@H]2CC[C@@]2(C1)O[C@@H]1C[C@H](C)CN[C@H]1[C@H]2C | 9 nM | – | 0.667 h | –
12 | CC1=C2C[C@H]3[C@@H](CC[C@@H]4Cc5[nH][nH]c(=O)c5C[C@@]43C)[C@@H]2CC[C@@]2(C1)O[C@@H]1C[C@H](C)CN[C@H]1[C@H]2C | 170 nM | – | 1.67 h | –
13 | CC(=O)N[C@@H]1CC[C@@]2(C)[C@H](CC[C@H]3[C@@H]4CC[C@@]5(CC(C)=C4C[C@@H]32)O[C@@H]2C[C@H](C)CN[C@H]2[C@H]5C)C1 | 17 nM | 1.08 h | – | –
14 | CC1=C2C[C@H]3[C@@H](CC[C@@H]4C[C@@H](NS(C)(=O)=O)CC[C@@]43C)[C@@H]2CC[C@@]2(C1)O[C@@H]1C[C@H](C)CN[C@H]1[C@H]2C | 90 nM | 0.5 h | – | –
15 | CO[C@@H]1CC[C@@]2(C)[C@H](CC[C@H]3[C@@H]4CC[C@@]5(CC(C)=C4C[C@@H]32)O[C@@H]2C[C@H](C)CN[C@H]2[C@H]5C)C1 | 180 nM | 0.333 h | – | –
16 | CC1=C2C[C@H]3[C@@H](CC[C@@H]4C[C@@H](n5ccnn5)CC[C@@]43C)[C@@H]2CC[C@@]2(C1)O[C@@H]1C[C@H](C)CN[C@H]1[C@H]2C | 130 nM | – | 1.17 h | –
17 | CO/N=C1\CC[C@@]2(C)[C@H](CC[C@H]3[C@@H]4CC[C@@]5(CC(C)=C4C[C@@H]32)O[C@@H]2C[C@H](C)CN[C@H]2[C@H]5C)C1 | 160 nM | – | 0.917 h | –
18 | CC1=C2C[C@H]3[C@@H](CC[C@@H]4Cc5nc(C)sc5C[C@@]43C)[C@@H]2CC[C@@]2(C1)O[C@@H]1C[C@H](C)CN[C@H]1[C@H]2C | 270 nM | – | 1.67 h | –
19 | CC1=C2C[C@H]3[C@@H](CC[C@@H]4Cc5nn(S(=O)(=O)c6ccc(C)cc6)cc5C[C@@]43C)[C@@H]2CC[C@@]2(C1)O[C@@H]1C[C@H](C)CN[C@H]1[C@H]2C | 900 nM | – | 1.08 h | –
20 | CC(=O)N[C@H]1CC[C@@]2(C)[C@H](CC[C@H]3[C@@H]4CC[C@@]5(CC(C)=C4C[C@@H]32)O[C@@H]2C[C@H](C)CN[C@H]2[C@H]5C)C1 | 300 nM | 1 h | – | –
21 | CC1=C2C[C@H]3[C@@H](CC[C@@H]4CN(C)C(=O)CC[C@@]43C)[C@@H]2CC[C@@]2(C1)O[C@@H]1C[C@H](C)CN[C@H]1[C@H]2C | 40 nM | 0.767 h | – | –
22 | CC1=C2C[C@H]3[C@@H](CC[C@@H]4CCCC[C@@]43C)[C@@H]2CC[C@@]2(C1)O[C@@H]1C[C@H](C)CN[C@H]1[C@H]2C | 760 nM | – | – | –
23 | CC1=C2C[C@H]3[C@@H](CC[C@@H]4CC(=O)CC[C@@]43C)[C@@H]2CC[C@@]2(C1)O[C@@H]1C[C@H](C)CN[C@H]1[C@H]2C | 13 nM | 1.17 h | – | –
24 | CC1=C2C[C@H]3[C@@H](CC=C4C[C@@H](O)CC[C@@]43C)[C@@H]2CC[C@]12O[C@@H]1C[C@H](C)CN[C@H]1[C@H]2C | – | – | – | Activity (Mus musculus [22]): inactive; Activity (Mus musculus [23]): inactive; Activity (Mus musculus [24]): inactive
25 | CC1=C2C[C@H]3[C@@H](CC[C@@H]4Cc5nonc5C[C@@]43C)[C@@H]2CC[C@@]2(C1)O[C@@H]1C[C@H](C)CN[C@H]1[C@H]2C | 230 nM | – | 0.133 h | –
26 | CC1=C2C[C@H]3[C@@H](CC[C@H]4CC(=O)CC[C@@]43C)[C@@H]2CC[C@@]2(C1)O[C@@H]1C[C@H](C)CN[C@H]1[C@H]2C | 400 nM | 1.25 h | – | –
27 | CC1=C2C[C@H]3[C@@H](CC[C@@H]4Cc5nn(S(C)(=O)=O)cc5C[C@@]43C)[C@@H]2CC[C@@]2(C1)O[C@@H]1C[C@H](C)CN[C@H]1[C@H]2C | 140 nM | – | 3 h | –
28 | CC1=C2C[C@H]3[C@@H](CC[C@@H]4c5c[nH]nc5CC[C@@]43C)[C@@H]2CC[C@@]2(C1)O[C@@H]1C[C@H](C)CN[C@H]1[C@H]2C | 220 nM | 0.45 h | – | –
